Legend:
[1] = Cytotoxicity against human HeLa cells assessed as reduction in cell viability by MTT assay; type: toxicity, cell-based
Summary of the method: (§1)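 MTT viability on HeLa or VeroE6 cells, run in parallel with the antiviral assays. CC50 from variable-slope sigmoidal dose–response regression.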

[2] = Cytotoxicity against african green monkey Vero E6 cells assessed as reduction in cell viability by MTT assay; type: toxicity, cell-based; conditions: chlorocebus sabaeus, Vero E6 cells (Vero C1008); summary of the method: as §1
Bacillus subtilis [3] = assay: Antibacterial activity against Bacillus subtilis ATCC 6633 assessed as reduction in microbial growth measured after 18 hrs by CLSI based broth microdilution method; type: functional
Summary of the method: (§2)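 MIC by CLSI broth microdilution in Mueller–Hinton medium, triplicate. Inoculum 5 × 10^4 CFU per well. Compounds taken up in DMSO (50 mg mL−1 stock) and diluted in medium. Read after 18 h at 35 ± 2 °C.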

Bacillus subtilis [4] = assay: Bactericidal activity against Bacillus subtilis ATCC 6633 assessed as reduction in microbial growth measured after 18 hrs by CLSI based broth microdilution method; type: functional
Summary of the method: (§3)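 MBC by CLSI broth microdilution in Mueller–Hinton medium, triplicate. Inoculum 5 × 10^4 CFU per well. Read after 18 h at 35 ± 2 °C.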

Enterococcus faecalis [5] = assay: Antibacterial activity against Enterococcus faecalis ATCC 29212 assessed as reduction in microbial growth measured after 18 hrs by CLSI based broth microdilution method; type: functional; summary of the method: as §2
Enterococcus faecalis [6] = assay: Bactericidal activity against Enterococcus faecalis ATCC 29212 assessed as reduction in microbial growth measured after 18 hrs by CLSI based broth microdilution method; type: functional; summary of the method: as §3
Streptococcus pyogenes [7] = assay: Antibacterial activity against Streptococcus pyogenes ATCC 12344 assessed as reduction in microbial growth measured after 18 hrs by CLSI based broth microdilution method; type: functional; summary of the method: as §2
Streptococcus pyogenes [8] = assay: Bactericidal activity against Streptococcus pyogenes ATCC 12344 assessed as reduction in microbial growth measured after 18 hrs by CLSI based broth microdilution method; type: functional; summary of the method: as §3
Staphylococcus aureus [9] = assay: Antibacterial activity against Staphylococcus aureus ATCC 25923 assessed as reduction in microbial growth measured after 18 hrs by CLSI based broth microdilution method; type: functional; summary of the method: as §2
Escherichia coli [10] = assay: Synergistic antibacterial activity against Escherichia coli CCUGT incubated for 18 to 24 hrs in presence of colistin by broth microdilution method; type: functional; conditions: time 18-24 hrs
Klebsiella pneumoniae = assay: Synergistic antibacterial activity against Klebsiella pneumoniae ATCC 13833 incubated for 18 to 24 hrs in presence of colistin by broth microdilution method; type: functional; conditions: time 18-24 hrs
Acinetobacter baumannii [11] = assay: Synergistic antibacterial activity against Acinetobacter baumannii ATCC 17978 incubated for 18 to 24 hrs in presence of colistin by broth microdilution method; type: functional; conditions: time 18-24 hrs
Pseudomonas aeruginosa [12] = assay: Synergistic antibacterial activity against Pseudomonas aeruginosa ATCC 27853 incubated for 18 to 24 hrs in presence of colistin by broth microdilution method; type: functional; conditions: time 18-24 hrs
Staphylococcus aureus [13] = assay: Antibacterial activity against methicillin-resistant Staphylococcus aureus ATCC 43300 assessed as reduction in microbial growth measured after 18 hrs by CLSI based broth microdilution method; type: functional
Summary of the method: (§4)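 Gram-positive clinical isolates; compounds dissolved in DMSO (50 mg mL−1 stock) and diluted in medium; MIC by CLSI broth microdilution in Mueller–Hinton medium, inoculum 5 × 10^4 CFU per well, read after 18 h at 35 ± 2 °C; triplicate.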

Staphylococcus aureus [14] = assay: Bactericidal activity against methicillin-resistant Staphylococcus aureus ATCC 43300 assessed as reduction in microbial growth measured after 18 hrs by CLSI based broth microdilution method; type: functional
Staphylococcus warneri [15] = assay: Antibacterial activity against oxacillin-resistant Staphylococcus warneri SI-5/2011 assessed as reduction in microbial growth measured after 18 hrs by CLSI based broth microdilution method; type: functional; summary of the method: as §4
Staphylococcus warneri [16] = assay: Bactericidal activity against oxacillin-resistant Staphylococcus warneri SI-5/2011 assessed as reduction in microbial growth measured after 18 hrs by CLSI based broth microdilution method; type: functional
[17] = test system: Staphylococcus haemolyticus; assay: Antibacterial activity against oxacillin-resistant Staphylococcus haemolyticus SI-6/2011 assessed as reduction in microbial growth measured after 18 hrs by CLSI based broth microdilution method; type: functional; summary of the method: as §4
[18] = test system: Staphylococcus haemolyticus; assay: Bactericidal activity against oxacillin-resistant Staphylococcus haemolyticus SI-6/2011 assessed as reduction in microbial growth measured after 18 hrs by CLSI based broth microdilution method; type: functional
[19] = test system: Staphylococcus epidermidis; assay: Antibacterial activity against linezolid-resistant Staphylococcus epidermidis SI-1266 assessed as reduction in microbial growth measured after 18 hrs by CLSI based broth microdilution method; type: functional; summary of the method: as §4
[20] = test system: Staphylococcus epidermidis; assay: Bactericidal activity against linezolid-resistant Staphylococcus epidermidis SI-1266 assessed as reduction in microbial growth measured after 18 hrs by CLSI based broth microdilution method; type: functional
Enterococcus faecium [21] = assay: Antibacterial activity against Vancomycin/teicoplanin resistant Enterococcus faecium SI-759 assessed as reduction in microbial growth measured after 18 hrs by CLSI based broth microdilution method; type: functional; summary of the method: as §4
Enterococcus faecium [22] = assay: Bactericidal activity against Vancomycin/teicoplanin resistant Enterococcus faecium SI-759 assessed as reduction in microbial growth measured after 18 hrs by CLSI based broth microdilution method; type: functional
Enterococcus faecium [23] = assay: Antibacterial activity against Vancomycin resistant Enterococcus faecium SI-1831 assessed as reduction in microbial growth measured after 18 hrs by CLSI based broth microdilution method; type: functional; summary of the method: as §4
Enterococcus faecium [24] = assay: Bactericidal activity against Vancomycin resistant Enterococcus faecium SI-1831 assessed as reduction in microbial growth measured after 18 hrs by CLSI based broth microdilution method; type: functional
Enterococcus faecium [25] = assay: Antibacterial activity against Vancomycin resistant Enterococcus faecium SI-3856B assessed as reduction in microbial growth measured after 18 hrs by CLSI based broth microdilution method; type: functional; summary of the method: as §4
Enterococcus faecium [26] = assay: Bactericidal activity against Vancomycin resistant Enterococcus faecium SI-3856B assessed as reduction in microbial growth measured after 18 hrs by CLSI based broth microdilution method; type: functional
rhinovirus A16 [27] = conditions: hela
enterovirus D68 [28] = conditions: hela
Zika virus [29] = conditions: vero e6
[30] = biological target: Phosphatidylinositol 4-kinase beta (Homo sapiens, UniProt Q9UBF8); assay: Inhibition of recombinant full length his tagged PI4KB (unknown origin) incubated for 10 mins in presence of ATP by ADP-glo kinase assay
Staphylococcus aureus [31] = assay: Bactericidal activity against Staphylococcus aureus ATCC 25923 assessed as reduction in microbial growth measured after 18 hrs by CLSI based broth microdilution method; type: functional; summary of the method: as §3
Escherichia coli [32] = assay: Synergistic antibacterial activity against colistin resistant mcr-positive Escherichia coli SI-63 incubated for 18 to 24 hrs in presence of colistin by broth microdilution method; type: functional; conditions: time 18-24 hrs
Summary of the method: (§5)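 Minimum antibacterial concentration (MAC) by broth microdilution in Mueller–Hinton medium with a fixed subinhibitory colistin concentration of 2 μg mL−1 against colistin-resistant Gram-negative clinical isolates; inoculum 5 × 10^4 CFU per well, 35 ± 2 °C; triplicate.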

Acinetobacter baumannii [33] = assay: Synergistic antibacterial activity against colistin/carbapenem resistant MDR Acinetobacter baumannii N50 incubated for 18 to 24 hrs in presence of colistin by broth microdilution method; type: functional; conditions: time 18-24 hrs; summary of the method: as §5
Pseudomonas aeruginosa [34] = assay: Synergistic antibacterial activity against colistin resistant MDR Pseudomonas aeruginosa SI-270 incubated for 18 to 24 hrs in presence of colistin by broth microdilution method; type: functional; conditions: time 18-24 hrs; summary of the method: as §5
rhinovirus A16 [35] = assay: microbe, parasite or virus in culture; conditions: Rhinovirus A, HeLa, 48 h
enterovirus D68 [36] = assay: microbe, parasite or virus in culture; conditions: Enterovirus D, HeLa, 48 h
Zika virus [37] = assay: microbe, parasite or virus in culture; conditions: Vero C1008, 72 h

Phosphatidylinositol 4-kinase beta, sequence (Q9UBF8 whole entry): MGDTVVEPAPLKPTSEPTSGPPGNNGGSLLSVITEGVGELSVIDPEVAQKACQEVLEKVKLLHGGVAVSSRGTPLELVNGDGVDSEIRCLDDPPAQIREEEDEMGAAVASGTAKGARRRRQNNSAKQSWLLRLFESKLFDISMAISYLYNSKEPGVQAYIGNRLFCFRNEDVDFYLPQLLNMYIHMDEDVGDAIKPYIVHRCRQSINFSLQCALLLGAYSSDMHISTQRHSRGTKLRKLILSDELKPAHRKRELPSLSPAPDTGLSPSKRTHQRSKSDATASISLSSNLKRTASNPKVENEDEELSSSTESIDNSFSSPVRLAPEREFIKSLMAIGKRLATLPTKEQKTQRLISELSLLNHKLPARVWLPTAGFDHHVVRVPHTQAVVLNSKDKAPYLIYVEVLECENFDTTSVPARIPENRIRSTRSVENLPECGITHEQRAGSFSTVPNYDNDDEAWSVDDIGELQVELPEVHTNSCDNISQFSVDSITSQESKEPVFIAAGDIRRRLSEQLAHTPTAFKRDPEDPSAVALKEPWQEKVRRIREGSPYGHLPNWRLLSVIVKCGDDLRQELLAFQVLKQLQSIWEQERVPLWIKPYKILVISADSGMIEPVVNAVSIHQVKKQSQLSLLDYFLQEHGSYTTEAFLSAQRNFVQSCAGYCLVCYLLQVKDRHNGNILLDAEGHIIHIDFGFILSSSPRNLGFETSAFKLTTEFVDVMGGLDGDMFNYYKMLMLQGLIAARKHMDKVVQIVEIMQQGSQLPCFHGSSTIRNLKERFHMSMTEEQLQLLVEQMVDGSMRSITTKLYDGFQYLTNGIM

Compound | CC50 [1] | CC50 [2] | MIC (Bacillus subtilis [3]) | MBC (Bacillus subtilis [4]) | MIC (Enterococcus faecalis [5]) | MBC (Enterococcus faecalis [6]) | MIC (Streptococcus pyogenes [7]) | MBC (Streptococcus pyogenes [8]) | MIC (Staphylococcus aureus [9]) | MAC (Escherichia coli [10]) | MAC (Klebsiella pneumoniae) | MAC (Acinetobacter baumannii [11]) | MAC (Pseudomonas aeruginosa [12]) | MIC (Staphylococcus aureus [13]) | MBC (Staphylococcus aureus [14]) | MIC (Staphylococcus warneri [15]) | MBC (Staphylococcus warneri [16]) | MIC [17] | MIC [19] | MBC [20] | also measured
O=C(O)c1cc(Nc2nc(-c3sc(NC(=O)c4ccccc4)nc3C(F)(F)F)cs2)cc(C(F)(F)F)c1 | > 50 µM | > 50 µM | 4 µg/mL | 32 µg/mL | 2 µg/mL | > 32 µg/mL | 2 µg/mL | > 32 µg/mL | > 32 µg/mL | >64 µg/mL | >64 µg/mL | >64 µg/mL | >64 µg/mL | > 64 µg/mL | > 64 µg/mL | > 64 µg/mL | > 64 µg/mL | 32 µg/mL | 32 µg/mL | > 64 µg/mL | MBC [18]: > 64 µg/mL; MIC (Enterococcus faecium [21]): 64 µg/mL; MBC (Enterococcus faecium [22]): > 64 µg/mL; MIC (Enterococcus faecium [23]): > 64 µg/mL; MBC (Enterococcus faecium [24]): > 64 µg/mL; MIC (Enterococcus faecium [25]): > 64 µg/mL; MBC (Enterococcus faecium [26]): > 64 µg/mL; IC50 (rhinovirus A16 [27]): Not Active; IC50 (enterovirus D68 [28]): Not Active; IC50 (Zika virus [29]): Not Active
CC(C)(C)C(=O)Nc1nc(C(F)(F)F)c(-c2csc(Nc3cccc(C(F)(F)F)n3)n2)s1 | 31.8 µM | 46 µM | 8 µg/mL | 16 µg/mL | 8 µg/mL | 16 µg/mL | 8 µg/mL | 8 µg/mL | 32 µg/mL | 2 µg/mL | 2 µg/mL | 4 µg/mL | >64 µg/mL | 16 µg/mL | > 64 µg/mL | > 64 µg/mL | > 64 µg/mL | > 64 µg/mL | > 64 µg/mL | > 64 µg/mL | IC50 [30]: Not Active; MBC (Staphylococcus aureus [31]): > 32 µg/mL; MBC [18]: > 64 µg/mL; MIC (Enterococcus faecium [21]): 64 µg/mL; MBC (Enterococcus faecium [22]): > 64 µg/mL; MIC (Enterococcus faecium [23]): > 64 µg/mL; MBC (Enterococcus faecium [24]): > 64 µg/mL; MIC (Enterococcus faecium [25]): > 64 µg/mL; MBC (Enterococcus faecium [26]): > 64 µg/mL; MAC (Escherichia coli [32]): 1 µg/mL; MAC (Acinetobacter baumannii [33]): 0.06 µg/mL; MAC (Pseudomonas aeruginosa [34]): 64 µg/mL; IC50 (rhinovirus A16 [35]): 9.02 µM; IC50 (enterovirus D68 [36]): 6.74 µM; IC50 (Zika virus [37]): 6.9 µM
CC(C)(C)C(=O)Nc1nc(C(F)(F)F)c(-c2csc(Nc3cccc(C(F)(F)F)c3)n2)s1 | 46 µM | > 50 µM | 4 µg/mL | 8 µg/mL | 8 µg/mL | > 32 µg/mL | 4 µg/mL | 4 µg/mL | 8 µg/mL | 4 µg/mL | 4 µg/mL | 4 µg/mL | >64 µg/mL | 4 µg/mL | 32 µg/mL | 4 µg/mL | 64 µg/mL | > 64 µg/mL | 16 µg/mL | > 64 µg/mL | IC50 ([30]; read-out: IC50): > 50 µM; MBC (Staphylococcus aureus [31]): 32 µg/mL; MIC (Enterococcus faecium [21]): 2 µg/mL; MBC (Enterococcus faecium [22]): 4 µg/mL; MIC (Enterococcus faecium [23]): 2 µg/mL; MBC (Enterococcus faecium [24]): > 64 µg/mL; MIC (Enterococcus faecium [25]): 4 µg/mL; MBC (Enterococcus faecium [26]): > 64 µg/mL; MAC (Escherichia coli [32]): 0.5 µg/mL; MAC (Acinetobacter baumannii [33]): 0.03 µg/mL; MAC (Pseudomonas aeruginosa [34]): 2 µg/mL; IC50 (rhinovirus A16 [35]): 1.82 µM; IC50 (enterovirus D68 [36]): 8.37 µM; IC50 (Zika virus [37]): 11.5 µM
O=C(Nc1nc(C(F)(F)F)c(-c2csc(Nc3ccc(O)c(C(=O)O)c3)n2)s1)c1ccccc1 | > 50 µM | > 50 µM | 16 µg/mL | > 32 µg/mL | 16 µg/mL | > 32 µg/mL | 4 µg/mL | 32 µg/mL | 16 µg/mL | >64 µg/mL | >64 µg/mL | >64 µg/mL | >64 µg/mL | 32 µg/mL | > 64 µg/mL | 64 µg/mL | 64 µg/mL | 32 µg/mL | 32 µg/mL | 64 µg/mL | IC50 [30]: Not Active; MBC (Staphylococcus aureus [31]): 32 µg/mL; MBC [18]: 64 µg/mL; MIC (Enterococcus faecium [21]): 16 µg/mL; MBC (Enterococcus faecium [22]): 64 µg/mL; MIC (Enterococcus faecium [23]): 32 µg/mL; MBC (Enterococcus faecium [24]): > 64 µg/mL; MIC (Enterococcus faecium [25]): 32 µg/mL; MBC (Enterococcus faecium [26]): > 64 µg/mL; IC50 (rhinovirus A16 [27]): Not Active; IC50 (enterovirus D68 [28]): Not Active; IC50 (Zika virus [29]): Not Active

From ChEMBL document CHEMBL5532695, “4-Trifluoromethyl bithiazoles as broad-spectrum antimicrobial agents for virus-related bacterial infections or co-infections” (RSC Med Chem, 2024)
